Compound activity (PubChem)
hERG protect – shields human hERG channel from block by proarrhythmic agents. CHO-hERG, FluxOR thallium flux, dofetilide IC70 present. actives 0.51% (n = 310,000). AID 1511. activation (rescue from dofetilide block), less the hit threshold, % at 10 µM;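 active = activation above the mean of controls blocked by dofetilide plus 5 SD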;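 note: thallium influx through hERG after potassium depolarization seen as dye fluorescence rise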
AI-2 QS mod – modulators of Vibrio harveyi AI-2 quorum sensing system; actives 0.4% (n = 300,000); activity change, % at 7.5 µM; Vibrio harveyi JMH597 AI-2 luminescence/OD600 ratio, 9 h; hits give low values; strain lacks LuxN and CqsS sensors; 0 = neutral-control median; in the data active = activity change below about -75%, passing the limit was not always enough;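 note: luminescence divided by OD600 gain over 9 h not by final OD600 alone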
KCNQ1 act – potentiators or activators of human KCNQ1 potassium channel | P51787 | CHO-K1 KCNQ1, thallium flux FluxOR fluorescence; hits give high values | B-score at 10 µM | actives 0.35% (n = 310,000) | AID 2648;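 active = fluorescence ratio B-score, a plate-corrected score, at least three library SD, with initial intensity B-score within 5 SD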
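Assay system: stable KCNQ1 CHO-K1 line; medium: assay buffer, equal DMSO in all wells; timing: 90 min dye loading and 20 min compound exposure, both at room temperature; technique: kinetic FluxOR thallium fluorescence, 10-s 1-Hz baseline, 110-s post-stimulus read; read-out basis: B score of baseline-normalized fluorescence ratio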
SUMO Mot1 rescue – inhibitors of SUMOylation pathway: yeast Mot1-301 growth rescue | S. cerevisiae Mot1-301 growth rescue, ATP luminescence, 38.5C; percent above DMSO median, 100 means doubled | AID 2716 | actives 1% (n = 320,000) | growth rescue, % at 18.8 µM;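 active = every valid replicate shows activation above 250% relative to neutral control wells; inactive = the rest, any valid replicate at or below 250%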
Cl transport mod – modulates chloride dependent transport by human KCC2; B-score of Tl+ flux slope (higher = more flux/activation; lower = inhibition) at 10 µM; actives 2.2% (n = 190,000); Q9H2X9; KCC2 cells, thallium flux FluoZin-2 fluorescence; AID 1456;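 active = thallium flux slope and its plate-corrected score both differing from the plate sample mean at a set confidence after two filtering rounds, in either direction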;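 note: slope of fluorescence scaled to starting intensity during 10 to 20 s after thallium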
KCNQ1 inh – inhibitors of human KCNQ1 potassium channel. AID 2642. CHO-K1 KCNQ1, FluxOR thallium flux fluorescence; hits give high values. P51787. B-score at 10 µM. actives 1.3% (n = 310,000);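 active = compounds whose thallium flux B-score, printed positive for inhibition, exceeds three library SD while starting fluorescence stays within three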;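 note: channel opened by potassium depolarization with thallium stimulus after 20 min compound exposure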
Numbers stand for hits. Shown are actives, neighbours in structure and some others; about 4.2% of the full set was active somewhere.

O=[N+]([O-])c1ccc(-c2cnc(SCc3ccccc3Cl)[nH]2)cc1 was read as hERG protect inactive, AI-2 QS mod inactive, KCNQ1 act inactive, SUMO Mot1 rescue inactive, Cl transport mod inactive and KCNQ1 inh inactive.
Screening COc1cc(Cl)c(C)cc1NC(=O)COC(=O)c1cc[n+]([O-])cc1 returned hERG protect inactive, AI-2 QS mod inactive, KCNQ1 act inactive, SUMO Mot1 rescue inactive, Cl transport mod inactive and KCNQ1 inh inactive.
CC1Cc2ccccc2N1c1nc(C2CC2)nc2c1nnn2Cc1ccccc1 (stereo not drawn) was read as hERG protect inactive, AI-2 QS mod inactive, KCNQ1 act inactive, SUMO Mot1 rescue inactive, Cl transport mod inactive and KCNQ1 inh 6.
`Cc1ccc(CC(=O)Nc2ccc(S(=O)(=O)Nc3ncccn3)cc2)cc1` gave hERG protect inactive, AI-2 QS mod -91.5, KCNQ1 act inactive, SUMO Mot1 rescue inactive and KCNQ1 inh inactive.
`Cc1ccc(C(=O)NCCSCc2ccc(Cl)cc2Cl)cc1[N+](=O)[O-]` gave hERG protect inactive, AI-2 QS mod inactive, KCNQ1 act inactive, SUMO Mot1 rescue inactive, Cl transport mod inactive and KCNQ1 inh 8.
Cc1ccc(Cl)cc1NC(C#N)c1ccccc1 (stereo not drawn) was read as hERG protect inactive, AI-2 QS mod inactive, KCNQ1 act inactive, SUMO Mot1 rescue inactive, Cl transport mod inactive and KCNQ1 inh inactive.
Cc1nnc(NC(=O)c2cccc(S(=O)(=O)N3CCOCC3)c2)s1 was read as hERG protect inactive, AI-2 QS mod inactive, KCNQ1 act inactive, SUMO Mot1 rescue inactive, Cl transport mod inactive and KCNQ1 inh inactive.
CN1CCN(C(=O)c2ccc(OCCOc3ccccc3)cc2)CC1 was read as hERG protect inactive, AI-2 QS mod inactive, KCNQ1 act inactive, SUMO Mot1 rescue inactive and KCNQ1 inh inactive.
`N#Cc1nc(Cc2ccccc2)oc1N1CCCC1` gave hERG protect inactive, AI-2 QS mod inactive, KCNQ1 act inactive, Cl transport mod inactive and KCNQ1 inh inactive.
For O=C(OCn1ncc(Cl)c(Cl)c1=O)c1ccc(C(F)(F)F)cc1 the results were hERG protect inactive, AI-2 QS mod inactive, KCNQ1 act inactive, Cl transport mod inactive and KCNQ1 inh inactive.
For O=C(Nc1nnc(-c2ccc(Cl)cc2)o1)c1cccc(N2C(=O)CCC2=O)c1 the results were hERG protect inactive, AI-2 QS mod inactive, KCNQ1 act inactive, SUMO Mot1 rescue inactive, Cl transport mod 17 and KCNQ1 inh inactive.
For CSc1ncccc1C(=O)NCCc1ccc(S(N)(=O)=O)cc1 the results were hERG protect inactive, AI-2 QS mod inactive, KCNQ1 act inactive, SUMO Mot1 rescue inactive and KCNQ1 inh inactive.
Screening CCN1C(=O)c2ccc(C(=O)Nc3ccc(O)cc3C)cc2C1=O returned hERG protect inactive, AI-2 QS mod inactive, KCNQ1 act inactive, SUMO Mot1 rescue inactive and KCNQ1 inh inactive.
`COc1ccccc1C(=O)Nc1nnc(S(=O)(=O)N2CCCCCC2)s1` gave hERG protect inactive, AI-2 QS mod inactive, KCNQ1 act inactive, SUMO Mot1 rescue 337 and KCNQ1 inh inactive.
O=C(NN1C(=O)/C(=C/c2cccnc2)SC1=S)C(c1ccccc1)c1ccccc1 was read as hERG protect inactive, AI-2 QS mod inactive, KCNQ1 act inactive, SUMO Mot1 rescue inactive and KCNQ1 inh 6.
CC(Sc1nnc(-c2ccc(OC(F)F)cc2)n1N)C(=O)NCC1CCCO1 (stereo not drawn) was read as hERG protect inactive, AI-2 QS mod inactive, KCNQ1 act inactive, SUMO Mot1 rescue inactive and KCNQ1 inh inactive.
Screening Cc1ccc(CNC(=O)N[C@@H](Cc2ccccc2)C(=O)O)cc1 returned hERG protect inactive, AI-2 QS mod inactive, KCNQ1 act inactive, SUMO Mot1 rescue inactive, Cl transport mod inactive and KCNQ1 inh inactive.
Screening O=C(N=Nc1c(O)n(Cc2ccccc2)c2ccccc12)c1ccc(O)cc1 returned hERG protect inactive, AI-2 QS mod inactive, KCNQ1 act inactive, SUMO Mot1 rescue inactive, Cl transport mod inactive and KCNQ1 inh inactive.
C=CCNC(=S)Nc1sc2c(c1C(=O)OCC)CC(C)(CC)OC2 (stereo not drawn) was read as hERG protect 9.4, AI-2 QS mod inactive, KCNQ1 act 22, SUMO Mot1 rescue inactive, Cl transport mod 22 and KCNQ1 inh inactive.
Screening CCN=C1S/C(=C\c2ccc(Sc3ccc(Cl)cc3)o2)C(=O)N1CC returned hERG protect inactive, AI-2 QS mod inactive, KCNQ1 act inactive, Cl transport mod inactive and KCNQ1 inh inactive.
`O=C1C(=Cc2cccn2-c2ccc(O)cc2)C(=O)c2ccccc21` gave hERG protect 4.7, AI-2 QS mod inactive, KCNQ1 act inactive, SUMO Mot1 rescue inactive and KCNQ1 inh inactive.
O=C(c1cc(COc2ccc3ncccc3c2)on1)N1CCC(O)CC1 was read as hERG protect inactive, AI-2 QS mod inactive, KCNQ1 act inactive, SUMO Mot1 rescue inactive, Cl transport mod inactive and KCNQ1 inh inactive.
Screening CCOc1c(OC(C)=O)ccc(/C=C2\N=C(SCC)SC2=O)c1[N+](=O)[O-] returned hERG protect inactive, AI-2 QS mod inactive, KCNQ1 act inactive, SUMO Mot1 rescue inactive, Cl transport mod inactive and KCNQ1 inh 9.
Cc1cc(N=NC(=O)c2ccccc2O)c2ccccc2c1O was read as hERG protect inactive, AI-2 QS mod inactive, KCNQ1 act inactive, SUMO Mot1 rescue inactive, Cl transport mod -3.55 and KCNQ1 inh inactive.
For Cc1ccc(OCCn2cnc3c2c(=O)n(C)c(=O)n3C)cc1 the results were hERG protect inactive, AI-2 QS mod inactive, KCNQ1 act inactive, SUMO Mot1 rescue inactive and KCNQ1 inh inactive.
For CCCCCN=C(N)N/N=C/c1c[nH]c2ccc(OC)cc12 the results were hERG protect inactive, AI-2 QS mod inactive, KCNQ1 act inactive, SUMO Mot1 rescue inactive and KCNQ1 inh 7.
For Cc1ccc(S(=O)(=O)c2n[nH]n3c2nc(=O)c2ccccc23)cc1 the results were hERG protect 8.6, AI-2 QS mod inactive, KCNQ1 act inactive, SUMO Mot1 rescue inactive and KCNQ1 inh inactive.
Screening O=C(C[n+]1ccccc1)N/N=C/c1ccc(Br)cc1 returned SUMO Mot1 rescue inactive.
CN(C)S(=O)(=O)c1ccc(C(=O)OCC2CCCO2)cc1 (stereo not drawn) was read as hERG protect inactive, AI-2 QS mod -77, KCNQ1 act inactive, SUMO Mot1 rescue inactive and KCNQ1 inh inactive.
